Laboratory results published in the RNAGym collection of RNA variant scans (doi:10.1126/science.aae0568).
Variants at the floor of the assay were thinned out.

B1: tRNA (parent)
chain: GUUCCGUUGGCGUAAUGGUAACGCGUCUCCCUCCUAAGGAGAAGACUGCGGGUUCGAGUCCCGUACGGAACG

Variants of: B1
Experiment: yeast fitness relative to wild type (ratio to wild type); higher = fitter; tRNA-Arg(CCU), competitive growth, 37 C, YPD
Procedure, shortened: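 Amplicons of the tRNA-Arg(CCU) gene were sequenced, 100-nucleotide paired-end, from the start population and from each end population of a pooled yeast competition. The competition, in six parallel replicates, lasted 24 hours in YPD at 37°C. Fitness relative to wild type was calculated from changes in genotype frequencies. Genotypes had to have ≥ 100 starting reads, and estimates < 0.5 were set to 0.5.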

Variant | yeast fitness
G18A G25C A69C | 0.519
A20U A45C | 0.621
G50A C66A | 0.516
A20U C30A G58C G68A | ≤ 0.5
G25C C31U U32A C46U | ≤ 0.5
A21G G52A A57U G67C | ≤ 0.5
U8C A36U G38A A45U C49U C61G | ≤ 0.5
C11G A21C C22G C30G A45U | 0.558
C11U U16G | 0.823
C29U C61G | 0.658
U13C C22U A45U G48A C55A | ≤ 0.5
C5G U7A A20C | 0.694
U28C C30U C49U | ≤ 0.5
C5U G25C C49A G56C C62G | ≤ 0.5
C4U A14C G51C | ≤ 0.5
C22U C34G G39A | ≤ 0.5
G18A U19A | 0.594
C4U U26A C33A C34G | ≤ 0.5
U32C G39A A40U G63C | ≤ 0.5
C4A G44C A57C | ≤ 0.5
C46A G56U A57G | 0.665
C33A G51A | 0.659
C24G A37G G56A G58A G67A | ≤ 0.5
C11G G17C G63A | ≤ 0.5

Variant | yeast fitness
U26C G38A A43C A65C | ≤ 0.5
U13C C30A G38A C55A A65C | ≤ 0.5
A36G G39A | 0.954
C4U A20C C22U U47A C62U | 0.753
U28A C29U A37G G52C | ≤ 0.5
A14G U47C G68A | ≤ 0.5
U16G U28A A42G | 0.665
C22U U28C | 0.736
U16C A21C G41A | ≤ 0.5
A42C A57U C61U | ≤ 0.5
C27U A57U | 0.668
A21C C27A G50C | ≤ 0.5
C34G A40C | 0.636
C29A U32C C49A | ≤ 0.5
G23C C55U | ≤ 0.5
G17A C31U C66A | ≤ 0.5
U28G G41C G56A | 0.562
A20U C29U C30G C34A U35A C66A | ≤ 0.5
C24A A45G | 0.626
C4A A15G G56C | 0.583
A21C C55G A57U G67A | ≤ 0.5
U3C C61U | 0.847
C11A A20U U28A C60G | 0.521
C34U A36G C66A | ≤ 0.5

Variant | yeast fitness
U2C C29U C62U A70U | ≤ 0.5
U3A G9C A20G C29A | ≤ 0.5
C5U U13C G39C A45G | ≤ 0.5
U26G A70C | 0.924
A21U C30G C34U G52A A65C A69U | ≤ 0.5
G10C C27G A42C | ≤ 0.5
G17C C22G C29A C46U A65C | ≤ 0.5
C4G U8A G12A U35G | ≤ 0.5
G9C G44C C66U | 0.568
U8C C62U | 0.881
G23A C24G G25A G48A | ≤ 0.5
C4U U16A G23A A36G C49G | ≤ 0.5
C4G A42C | 0.78
G10C C11G C24G G67A | ≤ 0.5
A20U C31A A69C | 0.624
G17A U47G G67A A69C | 0.559
C11G C27A C46G G50A C61U | ≤ 0.5
A42U C61A | 0.683
C4U G18C G38A A40C | 0.545
G12A C27G A70C | ≤ 0.5
U64A G67A | 0.84
G18C C22G G39A | ≤ 0.5
A40G A57U C60U A70G | 0.624
C4U C34A | 0.846

Variant | yeast fitness
G9A C11G G50C C61G A70C | ≤ 0.5
U2G U7C A37C U59C | ≤ 0.5
A14U C46G | 0.612
C22U C46A | 0.975
U28A C33A G51C A57C | ≤ 0.5
A15G C61U | 0.65
U2A C27U C29U C62U | ≤ 0.5
U2C G38A U47A C55G C61U | ≤ 0.5
C5G G56C | 0.662
C22U C24U U28C C29G C33A G68C | 0.569
C5G C33U A57G | ≤ 0.5
G23C C31A A36U A70C | 0.557
U7A A15G G23A C27A U28C C29G C61A | ≤ 0.5
U16A A21G C34U G67C | ≤ 0.5
C11A A15G G58C | 0.505
C4G G38A C55U | ≤ 0.5
U3A C49U C60U A70G | 0.551
G6A U13C G23A A65C | ≤ 0.5
U35G C49G U64A | 0.525
C4U C11A U28A C31U G51C | 0.622
G52A A57U | 0.516
A14U U19A C24U C55G A70U | 0.532
U2C U35C A69C | ≤ 0.5
G18A A42G G48C | ≤ 0.5

Variant | yeast fitness
G6A A14C C24U | 0.597
A43G C60U A65G | 0.535
U8C G38C | 0.799
G9C U32A C55U A57U C62A | ≤ 0.5
G12A A43G | 0.988
U8C C11U G23A C31U A45C G48A G67A | ≤ 0.5
C27U C61G | 0.647
C5U G6A G44C G63A | ≤ 0.5
A14G G50A | 0.907
A21G A42G C66G | ≤ 0.5
U8C C30G C33G A70U | 0.571
C31U G52C A57C | ≤ 0.5
A14G C31U | 0.932
G10C A14G C22U A37G A40U C46A U54C | ≤ 0.5
A14U G48A | 0.931
A20G C22A G23C | ≤ 0.5
U2C A40G A43U A45C A57G A65C | 0.52
C4U C5U G12A A21C C27U | ≤ 0.5
G10A U32G C66A | ≤ 0.5
U2C C30U C31G G50U | ≤ 0.5
G9C C30A | 0.664
A15C A21C A36U U47C G63A | 0.578
C4A G10A G23A C55G C60A | ≤ 0.5
C31U A43G U53C | 0.513

Variant | yeast fitness
A14C G25C C27G C34U U35A G38A U59A | ≤ 0.5
C27G C30A U47C | 0.535
U3A C46U C49U U53C | ≤ 0.5
U16G C30U | 0.777
C24A A36U G41C | ≤ 0.5
U16G C22G | 1
A15C A20G C31U A42C | ≤ 0.5
C34G A36G | 0.644
U8C G18C C33U | ≤ 0.5
G9A C33G A42C C49U C55G | 0.729
U16A A20U C24G C33G C61A G67C | 0.561
U3A C27U G41C U64C A70C | 0.896
U2C A57C | 0.679
A14C C49G G63A | 0.593
C5G G10C G52A | ≤ 0.5
C27G C55G | ≤ 0.5
A14U C30U C46U G52C A69U | ≤ 0.5
U7G A36C G67A | ≤ 0.5
G6C G12A | 0.85
C11U U16C C31U A69G | ≤ 0.5
A21G U32C U59G C66U A70C | 0.703
G41C U54C | 0.889
C55G G56A C61U | ≤ 0.5
U2C C11U C22U A57U | ≤ 0.5

Variant | yeast fitness
U16A U28G C66U | ≤ 0.5
U16A A21C A36G G44A U59A | ≤ 0.5
G17U G67C | 0.798
U7A U13G G41A | ≤ 0.5
A14U C22U A40U G44C A57C | 0.635
G41A G58C | 0.929
G39C A42C | 0.687
G25A C60A C61A G63A | 0.75
U2G C22U C62U | 0.616
U7A C60U | 0.652
U7C A14G C22G | ≤ 0.5
G6A C30U G63A G67A | ≤ 0.5
U2C C29U A37G A57G | ≤ 0.5
C11A A14U A42G C62A C66U | ≤ 0.5
C55G C60U | ≤ 0.5
G10U A14U | ≤ 0.5
G18A A20C C34U A36U G39C A70U | ≤ 0.5
U2G C31A | 0.788
C31G C34U A42U A70C | ≤ 0.5
C4G G50C C61U | 0.52
C4G U19A C27A G58C C61A A69U | ≤ 0.5
A15C A21C A45U C61U C66U | ≤ 0.5
G23C C33G A42U C66A | 0.643
